In ChEMBL document CHEMBL1926556, “Synthesis and biological activities of 2-[(heteroaryl)methyl]imidazolines” (Bioorg Med Chem, 2012):
pIC50: −log10 of the molar value. Activity calls are given as the source filed them. The rule behind the calls is not given here.

Tests used:
Nischarin = Nischarin (Rattus norvegicus, UniProt Q4G017); experiment: Displacement of [3H]clonidine from imidazoline I1 receptor in Sprague-Dawley rat kidney membranes after 45 mins by scintillation counting; format: cell membranes, Membrane
How it was run: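 Crude P2 membranes from male Sprague–Dawley rat kidney, 0.2–0.5 mg protein. […] Specific binding defined by 10 µM rilmenidine. 11 concentrations from 0.01 to 100 µM, 50 mM Tris-HCl pH 7.4, 45 min at RT. Filtration and scintillation counting; IC50.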

[1] = molecular target: T1, Adrenergic receptor alpha-2 (Rattus norvegicus, UniProt P22086+P19328+P22909); experiment: Displacement of […] from adrenoceptor alpha2 in Sprague-Dawley rat brain membranes after 45 mins by scintillation counting; format: cell membranes, Membrane
T1 sequence (P22086 whole entry): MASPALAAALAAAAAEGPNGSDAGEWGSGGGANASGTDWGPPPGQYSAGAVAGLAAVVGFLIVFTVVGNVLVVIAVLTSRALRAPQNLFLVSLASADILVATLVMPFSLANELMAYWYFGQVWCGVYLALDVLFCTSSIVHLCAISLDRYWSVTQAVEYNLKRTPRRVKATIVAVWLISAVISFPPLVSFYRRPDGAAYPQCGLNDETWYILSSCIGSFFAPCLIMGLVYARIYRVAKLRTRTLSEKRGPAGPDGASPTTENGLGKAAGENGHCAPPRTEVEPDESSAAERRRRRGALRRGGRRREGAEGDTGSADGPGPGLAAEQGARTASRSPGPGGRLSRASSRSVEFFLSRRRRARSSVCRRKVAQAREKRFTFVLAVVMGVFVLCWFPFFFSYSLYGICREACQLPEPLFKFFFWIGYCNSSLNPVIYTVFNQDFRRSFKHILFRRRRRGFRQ
T1 sequence (P19328 whole entry): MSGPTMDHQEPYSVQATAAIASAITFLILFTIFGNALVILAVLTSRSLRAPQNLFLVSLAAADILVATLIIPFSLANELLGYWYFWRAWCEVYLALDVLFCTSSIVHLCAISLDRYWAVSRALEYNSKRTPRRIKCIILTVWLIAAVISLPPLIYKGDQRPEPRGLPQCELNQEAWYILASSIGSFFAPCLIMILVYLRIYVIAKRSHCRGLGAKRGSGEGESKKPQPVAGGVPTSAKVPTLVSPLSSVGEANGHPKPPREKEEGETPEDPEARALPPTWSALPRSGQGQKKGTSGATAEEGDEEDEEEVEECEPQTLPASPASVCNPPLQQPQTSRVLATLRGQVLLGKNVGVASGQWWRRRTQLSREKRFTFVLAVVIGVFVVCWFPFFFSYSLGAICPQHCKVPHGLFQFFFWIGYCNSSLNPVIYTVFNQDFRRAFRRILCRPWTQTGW
T1 sequence (P22909 whole entry): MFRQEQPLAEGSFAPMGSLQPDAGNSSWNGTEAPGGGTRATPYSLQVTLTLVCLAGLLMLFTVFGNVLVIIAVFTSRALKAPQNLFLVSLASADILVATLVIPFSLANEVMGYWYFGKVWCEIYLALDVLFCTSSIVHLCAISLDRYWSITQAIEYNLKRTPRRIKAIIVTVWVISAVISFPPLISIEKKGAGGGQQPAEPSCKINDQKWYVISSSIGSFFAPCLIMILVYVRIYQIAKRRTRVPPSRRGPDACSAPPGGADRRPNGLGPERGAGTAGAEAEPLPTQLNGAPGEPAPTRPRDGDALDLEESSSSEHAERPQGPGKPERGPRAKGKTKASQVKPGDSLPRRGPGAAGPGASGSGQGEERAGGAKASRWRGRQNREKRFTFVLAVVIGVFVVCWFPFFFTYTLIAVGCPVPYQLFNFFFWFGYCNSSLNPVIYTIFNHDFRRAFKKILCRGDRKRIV
How it was run: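 Crude P2 membranes from male Sprague–Dawley rat brain (250–280 g), 0.2–0.3 mg protein. Radioligand 1 nM: [3H]2BFI for I2, [3H]prazosin for α1, [3H]RX821002 for α2. Non-specific binding defined by 10 µM BU224 (I2), 10 µM phenylephrine (α1) or 10 µM rauwolscine (α2). 11 concentrations from 0.01 nM to 100 µM, triplicate, 45 min at RT. Filtration and scintillation counting; Ki by Cheng–Prusoff.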

Rattus norvegicus [2] = experiment: Antihypertensive activity in Wistar rat assessed as inhibition of methoxamine-induced change in heart rate at 0.1 mg/kg, iv administered 10 mins after methoxamine challenge; format: functional
How it was run: (§1)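 Male Wistar rats (200–290 g) anaesthetized with i.p. thiopental 70 mg/kg, maintained by thiopental infusion, 36–37 °C. Carotid catheter for BP/HR, jugular line for infusion. Methoxamine i.v. infusion 10 or 20 µg/kg/min began 10 min before 0.1 mg/kg i.v. bolus. Readout is ΔMAP or ΔHR from time 0. Five to seven rats per group; repeated-measures ANOVA.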

Rattus norvegicus [3] = experiment: Antihypertensive activity in Wistar rat assessed as inhibition of methoxamine-induced change in blood pressure at 0.1 mg/kg, iv administered 10 mins after 10 ug/kg/min methoxamine challenge; format: functional, organism-based; parameters: dose 0.1 mg/kg; how it was run: as §1
Rattus norvegicus [4] = experiment: Antihypertensive activity in Wistar rat assessed as inhibition of methoxamine-induced change in heart rate at 0.1 mg/kg, iv co-administered with 10 ug/kg/min methoxamine challenge; format: functional, organism-based; parameters: dose 0.1 mg/kg; how it was run: as §1
Rattus norvegicus [5] = experiment: Antihypertensive activity in Wistar rat assessed as inhibition of methoxamine-induced change in heart rate at 0.1 mg/kg, iv co-administered with 20 ug/kg/min methoxamine challenge; format: functional, organism-based; parameters: dose 0.1 mg/kg; how it was run: as §1
Rattus norvegicus [6] = experiment: Anxiolytic activity in Sprague-Dawley rat assessed as loss of righting reflex at 10 ug/kg, ip measured after 30 mins; format: functional, organism-based
How it was run: (§2)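 Male Sprague–Dawley rats (250–270 g) were handled by the experimenter one day before testing. Compound was dissolved in sterile saline and given i.p. If no loss of righting reflex occurred after 5 min, the dose was repeated, up to 2000 µg/kg cumulative. Animals were watched for righting reflex, locomotion, motor coordination and behaviour. Righting reflex was scored at 30 min.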

Rattus norvegicus [7] = experiment: Anxiolytic activity in Sprague-Dawley rat assessed as loss of righting reflex at 100 ug/kg, ip measured after 30 mins; format: functional, organism-based; how it was run: as §2
Rattus norvegicus [8] = experiment: Anxiolytic activity in Sprague-Dawley rat assessed as loss of righting reflex at 1000 ug/kg, ip measured after 30 mins; format: functional, organism-based; how it was run: as §2
Rattus norvegicus [9] = experiment: Anxiolytic activity in Sprague-Dawley rat assessed as loss of righting reflex at 2000 ug/kg, ip measured after 30 mins; format: functional, organism-based; how it was run: as §2
Rattus norvegicus [10] = experiment: Toxicity in Sprague-Dawley rat assessed as loss of spontaneous locomotory activity at 10 to 2000 ug/kg, ip measured within 5 to 8 mins; format: organism-based; details: in vivo; how it was run: as §2
Rattus norvegicus [11] = experiment: Toxicity in Sprague-Dawley rat assessed as calm behavior at 10 to 2000 ug/kg, ip measured after 30 mins; format: organism-based; details: in vivo, 0.5 h
Rattus norvegicus [12] = experiment: Toxicity in Sprague-Dawley rat assessed as subdued state at 10 to 2000 ug/kg, ip measured after 30 mins; format: organism-based; details: in vivo, 0.5 h; how it was run: as §2
Rattus norvegicus [13] = experiment: Toxicity in Sprague-Dawley rat assessed as exploratory behavior at 10 to 2000 ug/kg, ip measured after 30 mins; format: organism-based; details: in vivo, 0.5 h
Rattus norvegicus [14] = experiment: Toxicity in Sprague-Dawley rat assessed as resistance to handling at 10 to 2000 ug/kg, ip measured after 30 mins; format: organism-based; details: in vivo, 0.5 h; how it was run: as §2

Nischarin, sequence (Q4G017 whole entry): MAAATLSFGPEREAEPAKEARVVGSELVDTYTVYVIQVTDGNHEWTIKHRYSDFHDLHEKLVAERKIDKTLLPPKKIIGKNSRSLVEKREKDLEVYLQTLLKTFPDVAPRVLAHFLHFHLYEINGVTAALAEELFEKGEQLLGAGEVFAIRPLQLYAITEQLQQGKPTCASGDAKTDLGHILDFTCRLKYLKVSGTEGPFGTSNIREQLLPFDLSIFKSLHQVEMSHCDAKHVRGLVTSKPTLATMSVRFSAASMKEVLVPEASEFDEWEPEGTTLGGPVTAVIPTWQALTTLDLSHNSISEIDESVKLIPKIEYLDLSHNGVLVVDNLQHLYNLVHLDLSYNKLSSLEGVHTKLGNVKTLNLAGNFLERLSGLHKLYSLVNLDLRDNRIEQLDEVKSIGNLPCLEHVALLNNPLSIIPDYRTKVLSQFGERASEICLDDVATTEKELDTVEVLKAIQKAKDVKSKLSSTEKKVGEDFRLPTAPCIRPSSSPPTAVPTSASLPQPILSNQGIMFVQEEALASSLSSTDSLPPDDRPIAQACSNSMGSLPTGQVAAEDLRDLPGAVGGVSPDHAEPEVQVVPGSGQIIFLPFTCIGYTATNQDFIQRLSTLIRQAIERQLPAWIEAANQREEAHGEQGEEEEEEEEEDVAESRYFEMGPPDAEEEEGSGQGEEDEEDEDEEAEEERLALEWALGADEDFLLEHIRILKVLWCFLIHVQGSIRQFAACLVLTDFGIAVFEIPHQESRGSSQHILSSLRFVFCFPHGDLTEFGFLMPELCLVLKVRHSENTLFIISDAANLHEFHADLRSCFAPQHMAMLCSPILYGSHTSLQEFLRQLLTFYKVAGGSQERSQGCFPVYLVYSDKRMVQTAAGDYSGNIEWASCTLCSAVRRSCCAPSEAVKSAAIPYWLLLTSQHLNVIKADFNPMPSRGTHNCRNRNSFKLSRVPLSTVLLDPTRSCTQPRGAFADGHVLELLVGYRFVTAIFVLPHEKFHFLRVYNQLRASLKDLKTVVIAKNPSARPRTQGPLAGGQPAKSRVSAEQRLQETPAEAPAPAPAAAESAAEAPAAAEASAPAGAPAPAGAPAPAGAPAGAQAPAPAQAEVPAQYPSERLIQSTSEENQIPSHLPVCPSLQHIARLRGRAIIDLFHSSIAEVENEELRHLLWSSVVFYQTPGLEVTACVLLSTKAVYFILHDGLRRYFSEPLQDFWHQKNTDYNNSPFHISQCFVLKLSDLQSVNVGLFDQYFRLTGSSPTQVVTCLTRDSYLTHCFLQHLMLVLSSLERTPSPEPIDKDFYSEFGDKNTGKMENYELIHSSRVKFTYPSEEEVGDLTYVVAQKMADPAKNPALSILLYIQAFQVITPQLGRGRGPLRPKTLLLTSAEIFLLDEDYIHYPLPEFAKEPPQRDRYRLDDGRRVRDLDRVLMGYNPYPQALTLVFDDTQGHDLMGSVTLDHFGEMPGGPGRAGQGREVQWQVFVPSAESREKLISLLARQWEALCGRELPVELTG

Row | SMILES | pIC50 (Nischarin) | Ki [1] [nM] | Activity (Rattus norvegicus [2]) [bpm] | Activity (Rattus norvegicus [3]) | Activity (Rattus norvegicus [4]) | Activity (Rattus norvegicus [5]) | Activity (Rattus norvegicus [6]) | Activity (Rattus norvegicus [7]) | Activity (Rattus norvegicus [8]) | Activity (Rattus norvegicus [9]) | Activity (Rattus norvegicus [10]) | Activity (Rattus norvegicus [11]) | Activity (Rattus norvegicus [12]) | Activity (Rattus norvegicus [13]) | Activity (Rattus norvegicus [14])
1 | Cl.Clc1cccc2cnn(CC3=NCCN3)c12 | 6.07 | 6.4 | -131.8 | inactive | Active | Active | inactive | inactive | Active | Active | Toxic | Non-toxic | Non-toxic | Non-toxic | Non-toxic
2 | Cl.c1ccc2c(c1)cnn2CC1=NCCN1 | 4.71 | 18.5 |  |  |  |  |  |  |  |  |  |  |  |  | 
3 | Cc1cccc2cnn(CC3=NCCN3)c12.Cl | 4.02 | 607 |  |  |  |  |  |  |  |  |  |  |  |  | 
